Laboratory results: ChEMBL document CHEMBL1139324, “Chemical modification and biological evaluation of new semisynthetic derivatives of 28,29-Didehydronystatin A1 (S44HP), a genetically engineered antifungal polyene macrolide antibiotic” (J Med Chem, 2009)
≈ marks a conversion by molar mass, not a printed value.

How the values were obtained:
[1] = system: Candida albicans; assay: Antifungal activity against Candida albicans ATCC 14053 after 48 hrs by broth microdilution method; type: functional; conditions: ATCC 14053, 48 h
In short: (§1)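 Yeast susceptibility by broth microdilution per NCCLS M27-A in 96-well plates. MIC is the lowest concentration inhibiting growth. Where repeat runs fully coincided, a single value is reported.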

[2] = system: Aspergillus niger; assay: Antifungal activity against Aspergillus niger ATCC 16404 after 48 hrs by broth microdilution method; type: functional; conditions: ATCC 16404, 48 h
In short: (§2)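 Susceptibility of filamentous fungi (molds) by broth microdilution per NCCLS M38-A in 96-well microplates. The MIC is read as the lowest inhibitory concentration. It is given as one number when replicate data fully agreed.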

[3] = system: Vanrija humicola; assay: Antifungal activity against Cryptococcus humicolus ATCC 9949 after 48 hrs by broth microdilution method; type: functional; conditions: ATCC 9949, 48 h; in short: as §1
[4] = Toxicity against human erythrocytes assessed as hemolytic activity at 5 ug/ml; type: cell-based, Erythrocyte; conditions: read-out: Activity
In short: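 Lysis of erythrocytes in defibrinated human blood was measured under buffered conditions with compound at 5 µg/mL. Percent hemolysis is the mean of blood samples from two donors.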

[5] = system: Fusarium oxysporum; assay: Antifungal activity against Fusarium oxysporum VKM F-140 after 48 hrs by broth microdilution method; type: functional; in short: as §2
[6] = system: Candida albicans; assay: Antifungal activity against Candida albicans ATCC 10231after 48 hrs by broth microdilution method; type: functional; conditions: ATCC 10231, 48 h

Row | SMILES | MIC [1] [µg/mL] | MIC [2] [µg/mL] | MIC [3] [µg/mL] | MIC [5] [µg/mL] | MIC50 [6] [µg/mL] | MIC90 [6] [µg/mL] | hemolysis at 5 ug/ml [4] [%]
1 | C[C@@H]1[C@H](O)[C@@H](C)/C=C/C=C/C=C/C=C/C=C/C=C/C=C/[C@H](O[C@H]2O[C@@H](C)[C@H](O)[C@@H](N)[C@H]2O)C[C@@H]2O[C@](O)(C[C@@H](O)[C@H](O)CC[C@@H](O)C[C@@H](O)C[C@@H](O)CC(=O)O[C@H]1C)C[C@H](O)[C@H]2C(=O)N(C)CC(O)C(O)C(O)C(O)CO (some centres undefined) | 4 (≈ 3.63 µM) | 4 (≈ 3.63 µM) | 4 (≈ 3.63 µM) | > 16 |  |  | 
2 | C[C@@H]1[C@H](O)[C@@H](C)/C=C/C=C/C=C/C=C/C=C/C=C/C=C/[C@H](O[C@H]2O[C@@H](C)[C@H](O)[C@@H](NCc3ccccc3S(=O)(=O)O)[C@H]2O)C[C@@H]2O[C@](O)(C[C@@H](O)[C@H](O)CC[C@@H](O)C[C@@H](O)C[C@@H](O)CC(=O)O[C@H]1C)C[C@H](O)[C@H]2C(=O)O | 4 (≈ 3.66 µM) | 4 (≈ 3.66 µM) | 4 (≈ 3.66 µM) | > 16 |  |  | 
3 | C[C@@H]1[C@H](O)[C@@H](C)/C=C/C=C/C=C/C=C/C=C/C=C/C=C/[C@H](O[C@H]2O[C@@H](C)[C@H](O)[C@@H](N)[C@H]2O)C[C@@H]2O[C@](O)(C[C@@H](O)[C@H](O)CC[C@@H](O)C[C@@H](O)C[C@@H](O)CC(=O)O[C@H]1C)C[C@H](O)[C@H]2C(=O)NC1C2CC3CC(C2)CC1C3 (some centres undefined) | 4 (≈ 3.78 µM) | 4 (≈ 3.78 µM) | 4 (≈ 3.78 µM) | 8 (≈ 7.57 µM) |  |  | 
4 | COC(=O)[C@@H](NC(=O)[C@H]1[C@@H]2C[C@@H](O[C@H]3O[C@@H](C)[C@H](O)[C@@H](N)[C@H]3O)/C=C/C=C/C=C/C=C/C=C/C=C/C=C/[C@H](C)[C@@H](O)[C@@H](C)[C@H](C)OC(=O)C[C@H](O)C[C@H](O)C[C@H](O)CC[C@@H](O)[C@H](O)C[C@](O)(C[C@@H]1O)O2)C(C)C | 2 (≈ 1.93 µM) | 4 (≈ 3.86 µM) | 2 (≈ 1.93 µM) | 8 (≈ 7.71 µM) |  |  | 

More lines, main results first:

Row | MIC [1] [µg/mL] | MIC [2] [µg/mL] | MIC [3] [µg/mL] | MIC [5] [µg/mL] | MIC50 [6] [µg/mL] | MIC90 [6] [µg/mL] | SMILES | hemolysis at 5 ug/ml [4] [%]
5 | 2 (≈ 2.17 µM) | 4 (≈ 4.33 µM) | 2 (≈ 2.17 µM) | 4 (≈ 4.33 µM) |  |  | C[C@@H]1[C@H](O)[C@@H](C)/C=C/C=C/C=C/C=C/C=C/C=C/C=C/[C@H](O[C@H]2O[C@@H](C)[C@H](O)[C@@H](N)[C@H]2O)C[C@@H]2O[C@](O)(C[C@@H](O)[C@H](O)CC[C@@H](O)C[C@@H](O)C[C@@H](O)CC(=O)O[C@H]1C)C[C@H](O)[C@H]2C(N)=O | 8
6 | 1 (≈ 0.991 µM) | 2 (≈ 1.98 µM) | 1 (≈ 0.991 µM) | 4 (≈ 3.96 µM) | 0.15 (≈ 0.149 µM) | 0.36 (≈ 0.357 µM) | CCOC(=O)CNC(=O)[C@H]1[C@@H]2C[C@@H](O[C@H]3O[C@@H](C)[C@H](O)[C@@H](N)[C@H]3O)/C=C/C=C/C=C/C=C/C=C/C=C/C=C/[C@H](C)[C@@H](O)[C@@H](C)[C@H](C)OC(=O)C[C@H](O)C[C@H](O)C[C@H](O)CC[C@@H](O)[C@H](O)C[C@](O)(C[C@@H]1O)O2 | 38
7 | 1 (≈ 0.921 µM) | 2 (≈ 1.84 µM) | 1 (≈ 0.921 µM) | 8 (≈ 7.36 µM) |  |  | C[C@@H]1[C@H](O)[C@@H](C)/C=C/C=C/C=C/C=C/C=C/C=C/C=C/[C@H](O[C@H]2O[C@@H](C)[C@H](O)[C@@H](NC[C@]3(O)OC[C@@H](O)[C@@H](O)[C@@H]3O)[C@H]2O)C[C@@H]2O[C@](O)(C[C@@H](O)[C@H](O)CC[C@@H](O)C[C@@H](O)C[C@@H](O)CC(=O)O[C@H]1C)C[C@H](O)[C@H]2C(=O)O | 5
8 | 2 (≈ 1.98 µM) | 4 (≈ 3.96 µM) | 2 (≈ 1.98 µM) | 8 (≈ 7.93 µM) |  |  | COC(=O)[C@H](C)NC(=O)[C@H]1[C@@H]2C[C@@H](O[C@H]3O[C@@H](C)[C@H](O)[C@@H](N)[C@H]3O)/C=C/C=C/C=C/C=C/C=C/C=C/C=C/[C@H](C)[C@@H](O)[C@@H](C)[C@H](C)OC(=O)C[C@H](O)C[C@H](O)C[C@H](O)CC[C@@H](O)[C@H](O)C[C@](O)(C[C@@H]1O)O2 | 
9 | 1 (≈ 1.02 µM) | 2 (≈ 2.04 µM) | 1 (≈ 1.02 µM) | 2 (≈ 2.04 µM) | 0.09 (≈ 0.0917 µM) | 0.27 (≈ 0.275 µM) | C[C@@H]1[C@H](O)[C@@H](C)/C=C/C=C/C=C/C=C/C=C/C=C/C=C/[C@H](O[C@H]2O[C@@H](C)[C@H](O)[C@@H](N)[C@H]2O)C[C@@H]2O[C@](O)(C[C@@H](O)[C@H](O)CC[C@@H](O)C[C@@H](O)C[C@@H](O)CC(=O)O[C@H]1C)C[C@H](O)[C@H]2C(=O)NCCCO | 4
10 | 2 (≈ 1.95 µM) | 4 (≈ 3.9 µM) | 2 (≈ 1.95 µM) | 4 (≈ 3.9 µM) |  |  | COC(=O)C(CO)NC(=O)[C@H]1[C@@H]2C[C@@H](O[C@H]3O[C@@H](C)[C@H](O)[C@@H](N)[C@H]3O)/C=C/C=C/C=C/C=C/C=C/C=C/C=C/[C@H](C)[C@@H](O)[C@@H](C)[C@H](C)OC(=O)C[C@H](O)C[C@H](O)C[C@H](O)CC[C@@H](O)[C@H](O)C[C@](O)(C[C@@H]1O)O2 (some centres undefined) | 4
